Experimental data: ChEMBL document CHEMBL4007450, “Development of 1,2,4-Oxadiazoles as Potent and Selective Inhibitors of the Human Deacetylase Sirtuin 2: Structure-Activity Relationship, X-ray Crystal Structure, and Anticancer Activity” (J Med Chem, 2017)
The source made the active and inactive calls. No cut-off for these calls is given here.

Key:
[1] = system: U-937; experiment: Cell cycle arrest in human U937 cells assessed as accumulation at S phase at 25 uM after 48 hrs by propidium iodide staining-based FACS analysis; format: functional
[2] = system: NB-4; experiment: Induction of apoptosis in human NB4 cells assessed as pre-G1 accumulation at 25 uM after 48 hrs by propidium iodide staining-based FACS analysis; format: functional
Procedure, shortened: (§1)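 Leukemia cells (U937, NB4, HL-60, K562) were grown in RPMI-1640 with 10% FBS, 2 mM L-glutamine and antibiotics, then treated for 48 h at 5, 10, 25 and 50 μM. 2.5×10^5 cells were stained 30 min in the dark in hypotonic PI buffer (0.1% Triton X-100, 0.1% citrate, 50 µg/mL PI, RNase A). Apoptosis was scored as pre-G1 content by flow cytometry. Duplicates, mean ± SD.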

[3] = system: K562; experiment: Induction of apoptosis in human K562 cells assessed as pre-G1 accumulation at 25 uM after 48 hrs by propidium iodide staining-based FACS analysis; format: functional; procedure, shortened: as §1
[4] = system: MDA-MB-231; experiment: Induction of apoptosis in human MDA-MB-231 cells assessed as pre-G1 accumulation at 25 uM after 48 hrs by propidium iodide staining-based FACS analysis; format: functional
Procedure, shortened: (§2)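 MDA-MB-231 breast cancer cells were grown in DMEM with 10% FBS, 2 mM L-glutamine and antibiotics, then exposed for 48 h at 5, 10, 25 or 50 μM. 2.5×10^5 cells were stained in hypotonic buffer with 50 µg/mL PI, 0.1% Triton X-100, 0.1% citrate and RNase A for 30 min in the dark. Pre-G1 fraction was measured by flow cytometry. Biological duplicates, mean ± SD.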

[5] = system: OCI-AML-3; experiment: Antiproliferative activity against human OCI-AML3 cells harboring NPM1c+, DNMT3A R882C mutant assessed as cell growth inhibition after 48 hrs by WST1 assay; format: functional, cell-based; details: OCI-AML-3, 48 h
Procedure, shortened: (§3)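 WST-1 proliferation assay. Cells plated in triplicate at 5×10^3 cells/well and exposed to increasing compound concentrations for 48 h at 37 °C, 5% CO2. WST-1 reagent was then added for 1 h. IC50 was obtained by nonlinear regression of each cell line's dose-response curve.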

[6] = Antiproliferative activity against human IMS-M2 cells harboring NPM1c+ assessed as cell growth inhibition after 48 hrs by WST1 assay; format: functional, cell-based; details: IMS-M2, 48 h; procedure, shortened: as §3
[7] = system: OCI-AML2; experiment: Antiproliferative activity against human OCI-AML2 cells harboring DNMT3A R635W mutant assessed as cell growth inhibition after 48 hrs by WST1 assay; format: functional, cell-based; details: OCI-AML2, 48 h; procedure, shortened: as §3
[8] = system: MV4-11; experiment: Antiproliferative activity against human MV4-11 cells harboring FLT3-ITD [t(4;11)(q21;q23)], MLL/MLLT2(AF4) mutant assessed as cell growth inhibition after 48 hrs by WST1 assay; format: functional, cell-based; details: MV4-11, 48 h; procedure, shortened: as §3
[9] = system: Kasumi 1; experiment: Antiproliferative activity against human Kasumi-1 cells harboring AML1-ETO [t(8:21)] mutant assessed as cell growth inhibition after 48 hrs by WST1 assay; format: functional, cell-based; details: Kasumi 1, 48 h; procedure, shortened: as §3
[10] = system: U-937; experiment: Antiproliferative activity against human U937 cells harboring p53+/- assessed as cell growth inhibition after 48 hrs by WST1 assay; format: functional, cell-based; details: U-937, 48 h; procedure, shortened: as §3
[11] = system: NB-4; experiment: Antiproliferative activity against human NB4 cells harboring PML-RARalpha [t(15;17)(q22;q12)] mutant assessed as cell growth inhibition after 48 hrs by WST1 assay; format: functional, cell-based; details: NB-4, 48 h; procedure, shortened: as §3
[12] = system: HL-60; experiment: Antiproliferative activity against human p53 deficient HL60 cells assessed as cell growth inhibition after 48 hrs by WST1 assay; format: functional, cell-based; details: HL-60, 48 h; procedure, shortened: as §3
[13] = system: KARPAS-299; experiment: Antiproliferative activity against human KARPAS299 cells harboring NPM1/ALK, [t(2;5)(p23;q35)] mutant assessed as cell growth inhibition after 48 hrs by WST1 assay; format: functional, cell-based; details: KARPAS-299, 48 h; procedure, shortened: as §3
[14] = biological target: T1, NAD-dependent protein deacetylase sirtuin-2 (Homo sapiens, UniProt Q8IXJ6)
T1 sequence (Q8IXJ6 whole entry): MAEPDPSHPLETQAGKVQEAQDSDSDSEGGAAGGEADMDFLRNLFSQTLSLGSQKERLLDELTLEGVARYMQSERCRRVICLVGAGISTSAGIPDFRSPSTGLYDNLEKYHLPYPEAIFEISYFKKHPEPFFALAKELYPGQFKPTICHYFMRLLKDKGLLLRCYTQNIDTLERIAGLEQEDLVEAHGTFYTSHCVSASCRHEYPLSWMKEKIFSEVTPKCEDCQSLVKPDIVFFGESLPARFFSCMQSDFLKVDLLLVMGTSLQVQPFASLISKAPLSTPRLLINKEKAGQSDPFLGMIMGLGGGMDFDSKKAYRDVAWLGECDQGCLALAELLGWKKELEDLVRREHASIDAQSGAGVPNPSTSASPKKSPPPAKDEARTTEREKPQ

[15] = biological target: T2, NAD-dependent protein deacetylase sirtuin-3, mitochondrial (Homo sapiens) (UniProt Q9NTG7); experiment: Inhibition of human SIRT3 (114 to 380 residues) activity expressed in Escherichia coli using AceCS2 peptide as substrate up to 100 uM after 45 mins in presence of NAD+ by pNCA/GDH-based microplate spectrophotometric analysis
T2 sequence (whole entry): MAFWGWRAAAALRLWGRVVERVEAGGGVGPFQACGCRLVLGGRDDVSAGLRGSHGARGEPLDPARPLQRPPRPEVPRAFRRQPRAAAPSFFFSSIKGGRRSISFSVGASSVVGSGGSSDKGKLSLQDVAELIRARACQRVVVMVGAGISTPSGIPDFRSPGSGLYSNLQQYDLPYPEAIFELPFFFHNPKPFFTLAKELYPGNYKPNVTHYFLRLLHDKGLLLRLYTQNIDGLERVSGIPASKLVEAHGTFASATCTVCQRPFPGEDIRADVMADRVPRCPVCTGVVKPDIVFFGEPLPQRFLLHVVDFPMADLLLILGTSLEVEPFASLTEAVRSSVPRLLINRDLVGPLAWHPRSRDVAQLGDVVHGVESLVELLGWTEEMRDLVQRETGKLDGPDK
Procedure, shortened: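 Same pNCA/GDH-coupled 340 nm NADPH read-out as the Sirt2 assay, using 20 mM Na-phosphate pH 7.8 with 3% DMSO at 20 °C for 45 min. Sirt3 (114-380) was used at 5 µM with AceCS2 peptide TRSGacKVMR as substrate. Inhibitors were tested up to 100 µM.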

[16] = biological target: T3, NAD-dependent protein deacetylase sirtuin-1 (Homo sapiens) (UniProt Q96EB6); experiment: Inhibition of human full length SIRT1 activity expressed in Escherichia coli using p53 peptide as substrate up to 100 uM after 45 mins in presence of NAD+ by pNCA/GDH-based microplate spectrophotometric analysis
T3 sequence (whole entry): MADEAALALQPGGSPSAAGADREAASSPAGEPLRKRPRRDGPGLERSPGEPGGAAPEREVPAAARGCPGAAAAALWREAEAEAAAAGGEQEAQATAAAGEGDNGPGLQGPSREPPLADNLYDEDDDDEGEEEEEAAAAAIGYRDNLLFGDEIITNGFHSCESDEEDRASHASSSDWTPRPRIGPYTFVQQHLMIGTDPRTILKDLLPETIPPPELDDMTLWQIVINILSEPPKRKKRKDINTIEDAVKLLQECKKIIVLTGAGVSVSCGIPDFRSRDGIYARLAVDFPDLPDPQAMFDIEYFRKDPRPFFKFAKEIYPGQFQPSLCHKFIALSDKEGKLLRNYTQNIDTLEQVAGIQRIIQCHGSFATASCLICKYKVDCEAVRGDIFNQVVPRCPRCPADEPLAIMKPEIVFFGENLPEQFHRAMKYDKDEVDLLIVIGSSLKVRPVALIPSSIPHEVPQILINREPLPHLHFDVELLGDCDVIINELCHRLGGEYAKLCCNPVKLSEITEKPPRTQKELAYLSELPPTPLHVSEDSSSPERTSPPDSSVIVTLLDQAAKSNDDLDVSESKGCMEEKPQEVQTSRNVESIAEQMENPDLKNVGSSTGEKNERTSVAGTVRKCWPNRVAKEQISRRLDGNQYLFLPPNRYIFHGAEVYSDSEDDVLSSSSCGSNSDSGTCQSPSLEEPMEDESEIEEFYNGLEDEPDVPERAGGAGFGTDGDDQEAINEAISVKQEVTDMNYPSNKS
Procedure, shortened: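 Full-length Sirt1 at 2 µM with p53 peptide RHKacKLMFK as substrate. Activity was measured in the same coupled pNCA/GDH mix as for Sirt2 (α-ketoglutarate, NADPH, Na-phosphate pH 7.8, 3% DMSO), following NADPH oxidation at 340 nm at 20 °C for 45 min. Compounds were tested up to 100 µM.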

[17] = biological target: NAD-dependent protein deacylase sirtuin-5, mitochondrial (Homo sapiens) (UniProt Q9NXA8); experiment: Inhibition of human SIRT5 (34 to 302 residues) deacetylase activity expressed in Escherichia coli using Prx1 peptide as substrate up to 100 uM after 45 mins in presence of NAD+ by pNCA/GDH-based microplate spectrophotometric analysis
[18] = system: U-937; experiment: Effect on cell cycle arrest in human U937 cells at 25 uM after 48 hrs by propidium iodide staining-based FACS analysis; format: functional
[19] = system: NB-4; experiment: Induction of apoptosis in human NB4 cells assessed as pre-G1 accumulation at 10 uM after 48 hrs by propidium iodide staining-based FACS analysis; format: functional, cell-based; procedure, shortened: as §1
[20] = system: U-937; experiment: Induction of apoptosis in human U937 cells assessed as pre-G1 accumulation at 50 uM after 48 hrs by propidium iodide staining-based FACS analysis; format: functional; procedure, shortened: as §1
[21] = biological target: NAD-dependent protein deacylase sirtuin-5, mitochondrial (Homo sapiens) (UniProt Q9NXA8); experiment: Inhibition of human SIRT5 (34 to 302 residues) desuccinylase activity expressed in Escherichia coli using peptide as substrate up to 100 uM after 45 mins in presence of NAD+ by pNCA/GDH-based microplate spectrophotometric analysis
[22] = biological target: NAD-dependent protein deacylase sirtuin-5, mitochondrial (Homo sapiens) (UniProt Q9NXA8); experiment: Inhibition of human SIRT5 (34 to 302 residues) desuccinylase activity expressed in Escherichia coli using CPS1 peptide as substrate at 100 uM after 45 mins in presence of NAD+ by pNCA/GDH-based microplate spectrophotometric analysis
[23] = biological target: NAD-dependent protein deacylase sirtuin-5, mitochondrial (Homo sapiens) (UniProt Q9NXA8); experiment: Inhibition of human SIRT5 (34 to 302 residues) deacetylase activity expressed in Escherichia coli using Prx1 peptide as substrate at 100 uM after 45 mins in presence of NAD+ by pNCA/GDH-based microplate spectrophotometric analysis
[24] = system: HL-60; experiment: Induction of apoptosis in human HL60 cells assessed as pre-G1 accumulation at 50 uM after 48 hrs by propidium iodide staining-based FACS analysis; format: functional; procedure, shortened: as §1
[25] = biological target: T3, NAD-dependent protein deacetylase sirtuin-1 (Homo sapiens); details: 100 uM
[26] = biological target: T4, NAD-dependent protein deacetylase sirtuin-2 (Homo sapiens) (UniProt Q8IXJ6); details: 5 to 25 uM
T4 sequence (whole entry): T1 sequence (Q8IXJ6 whole entry)

[27] = biological target: T4, NAD-dependent protein deacetylase sirtuin-2 (Homo sapiens); details: 5 to 25 uM; remark: listed apart in the source
[28] = system: U-937; experiment: Induction of apoptosis in human U937 cells assessed as pre-G1 accumulation at 25 uM after 48 hrs by propidium iodide staining-based FACS analysis; format: functional; procedure, shortened: as §1
[29] = system: NB-4; experiment: Induction of apoptosis in human NB4 cells assessed as pre-G1 accumulation at 50 uM after 48 hrs by propidium iodide staining-based FACS analysis; format: functional; procedure, shortened: as §1
[30] = system: MDA-MB-231; experiment: Induction of apoptosis in human MDA-MB-231 cells assessed as pre-G1 accumulation at 50 uM after 48 hrs by propidium iodide staining-based FACS analysis; format: functional; procedure, shortened: as §2

Chain of NAD-dependent protein deacylase sirtuin-5, mitochondrial (Homo sapiens) (Q9NXA8 37-310 limits assumed): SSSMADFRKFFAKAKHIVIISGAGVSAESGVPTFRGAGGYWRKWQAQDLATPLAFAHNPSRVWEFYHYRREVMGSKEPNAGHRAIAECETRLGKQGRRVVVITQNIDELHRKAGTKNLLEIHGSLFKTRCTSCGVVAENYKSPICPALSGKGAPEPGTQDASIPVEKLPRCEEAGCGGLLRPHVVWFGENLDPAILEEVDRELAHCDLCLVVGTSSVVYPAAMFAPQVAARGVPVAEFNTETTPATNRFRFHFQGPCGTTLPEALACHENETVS

| IC50 [5] | IC50 [7] | IC50 [8] | IC50 [10] | IC50 [12] | IC50 [13] | IC50 [14] | SMILES | IC50 [6] | IC50 [9] | IC50 [11] | further results |
| --- | --- | --- | --- | --- | --- | --- | --- | --- | --- | --- | --- |
| 62 µM | 37 µM | 16 µM | 25 µM | 30 µM | 36 µM | 10.4 µM | COc1ccc(-c2noc(CCCBr)n2)cc1 | 18.4 µM | 10.3 µM | 12 µM | Activity [1]: Active; Activity [2]: >80%; Activity [3]: >80%; Activity [4]: >80% |
| 66 µM | 85 µM | 38 µM | > 100 µM | 100 µM | 25 µM | – | BrCCCc1nc(-c2ccc(Br)cc2)no1 | 100 µM | 56 µM | 49 µM | inhibition [15]: inactive; inhibition [16]: inactive; inhibition [17]: inactive; Activity [18]: inactive; Activity [19]: Active; Activity [20]: >80%; inhibition [21]: inactive |
| – | – | – | – | – | – | – | N#C/C(=C\c1ccc(-c2cc(Cl)ccc2Cl)o1)C(=O)Nc1cccc2ncccc12 | – | – | – | inhibition [22]: Active; inhibition [23]: Active; Activity [24]: 6%; inhibition [25]: Active; inhibition [26]: inactive; inhibition [27]: inactive |
| – | – | – | – | – | – | 19.8 µM | Fc1ccc(-c2noc(CCCBr)n2)cc1 | – | – | – | Activity [28]: 11.1 - 37.1%; Activity [29]: 30 - 40%; Activity [30]: 30 - 40% |
